# Data taken from PMC6945491 (Biomaterials, 2019).
# Assays:
# [1] = system: HIV-1NL4–3-eGFP; assay: EC50 by HIV-1 RT activity in infected CEM-CD4+ T cells; type: cell-based; conditions: Human immunodeficiency virus 1, T-cell, 240 h, read-out: EC50 (RT activity)
# [2] = system: HIV-1ADA; assay: Long-term antiretroviral efficacy in MDM; type: cell-based; conditions: 8 h 100 μM, HIV-1ADA challenge
# In short: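 MDM loaded 8 h with 100 μM test compound or parent drug, washed with PBS and kept drug-free with half-medium exchanges every other day. Challenged with HIV-1ADA (MOI 0.1) at days 1–30 after loading, then virus medium replaced. Ten days later medium RT activity was expressed as % of infected untreated cells. Cells fixed in 4% paraformaldehyde and HIV-1 p24 immunostained.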
# [3] = system: MDM; assay: Drug uptake and 3TC-TP formation in MDM; type: cell-based, human; conditions: 100 μM, over 24 h
# In short: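 Human monocytes differentiated 7–10 days in DMEM with 10% heat-inactivated pooled human serum and 1,000 U/ml M-CSF at 37°C, 5% CO2. MDM exposed to 100 μM nanoformulated prodrug or parent drug. At sampling, cells washed twice in PBS, scraped, counted and pelleted. Pellets extracted in methanol with sonication, then drug measured by LC-MS/MS. 3TC-TP quantified by an established protocol. Triplicate.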
# [4] = Pharmacokinetics and biodistribution in rats; conditions: single IM 75 mg/kg, after one day, limit of quantitation, data not shown
# [5] = system: HIV-1ADA; assay: EC50 by HIV-1 RT activity in infected MDM; type: cell-based; conditions: Human immunodeficiency virus 1, 240 h, read-out: EC50 (RT activity)
# In short: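 Human MDM (80,000 cells/well) pretreated 60 min with test compound or parent drug. Infected with HIV-1ADA at MOI 0.1 for 4 h, then cultured 10 days at the same drug concentration with half-medium changes every other day. Supernatant RT activity measured on day 10. EC50 fitted by sigmoidal 4-point logarithmic regression; triplicate.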
smiles,measurement,setting,value
"Nc1ccn([C@H]2CS[C@@H](CO)O2)c(=O)n1 [3TC, 2’,3’-Dideoxy-3’-Thiacytidine]",EC50,[1],35.4 nM
same,time of viral breakthrough after treatment,[2],within one day
same,intracellular drug concentration,[3],< 0.5 μg/10^6 cells
same,drug levels in plasma and tissues,[4],≤ 0.05 ng/mL
same,EC50,[5],19.4 nM
